Article PMC6088244 (Biochemistry, 2018)
Where two headings read alike, the source gives them in different places. Values belong to the compound of their own block, whether it stands above or below them.

Key:
PDE4B2B = PDE4B2B (Homo sapiens, UniProt Q07343); experiment: PDE enzymatic assay with 3H-cAMP or 3H-cGMP as substrates; format: biochemical; details: IC50, PDE4B2B (152–528)
Summary of the method: (§1)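 Recombinant PDE catalytic domains incubated at room temperature for 15 min in 20 mM Tris.HCl pH 7.5, 10 mM MgCl2, 0.5 mM DTT, with 3H-cAMP or 3H-cGMP at 20–40k cpm/assay. Stopped with 0.2 M ZnSO4. Product precipitated with 0.2 N Ba(OH)2. Unreacted substrate in supernatant counted by liquid scintillation. Nine inhibitor concentrations tested. Rolipram served as reference.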

PDE2A3 (580–941) = PDE2A3 (580–941) (Homo sapiens, UniProt O00408); experiment: as above; format: biochemical
Summary of the method: as §1

PDE3A1 (665–1141) = PDE3A1 (665–1141) (Homo sapiens, UniProt Q14432); experiment: PDE enzymatic assay with 3H-cAMP or 3H-cGMP as substrates; format: biochemical
Summary of the method: (§2)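 PDE catalytic domains were incubated with 20 mM Tris-HCl pH 7.5, 10 mM MgCl2, 0.5 mM DTT and 3H-cAMP or 3H-cGMP (20–40k cpm/assay) for 15 min at room temperature. The reaction was stopped with 0.2 M ZnSO4, and product was precipitated with 0.2 N Ba(OH)2. Supernatant radioactivity was scintillation-counted. Nine inhibitor concentrations were tested; rolipram was the reference.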

PDE5A1 (535–860) = PDE5A1 (535–860) (Homo sapiens, UniProt O76074); experiment: PDE enzymatic assay with 3H-cAMP or 3H-cGMP as substrates; format: biochemical
Summary of the method: as §1

PDE7A1 (130–482) = PDE7A1 (130–482) (Homo sapiens, UniProt Q13946); experiment: as above; format: biochemical
Summary of the method: as §1

PDE8A1 (480–820) = PDE8A1 (480–820) (Homo sapiens, UniProt O60658); experiment: PDE enzymatic assay with 3H-cAMP or 3H-cGMP as substrates; format: biochemical
Summary of the method: as §2

PDE9A1 (181–506) = PDE9A1 (181–506) (Homo sapiens, UniProt O76083); experiment: PDE enzymatic assay with 3H-cAMP or 3H-cGMP as substrates; format: biochemical
Summary of the method: as §1

PDE10A2 (448–789) = PDE10A2 (448–789) (Homo sapiens, UniProt Q9Y233); experiment: PDE enzymatic assay with 3H-cAMP or 3H-cGMP as substrates; format: biochemical
Summary of the method: as §2

PDE11A4 (563–934) = biological target: T1, PDE11A4 (563–934) (Homo sapiens, UniProt Q9HCR9); experiment: as above; format: biochemical
T1 sequence (Q9HCR9 563-933 limits assumed): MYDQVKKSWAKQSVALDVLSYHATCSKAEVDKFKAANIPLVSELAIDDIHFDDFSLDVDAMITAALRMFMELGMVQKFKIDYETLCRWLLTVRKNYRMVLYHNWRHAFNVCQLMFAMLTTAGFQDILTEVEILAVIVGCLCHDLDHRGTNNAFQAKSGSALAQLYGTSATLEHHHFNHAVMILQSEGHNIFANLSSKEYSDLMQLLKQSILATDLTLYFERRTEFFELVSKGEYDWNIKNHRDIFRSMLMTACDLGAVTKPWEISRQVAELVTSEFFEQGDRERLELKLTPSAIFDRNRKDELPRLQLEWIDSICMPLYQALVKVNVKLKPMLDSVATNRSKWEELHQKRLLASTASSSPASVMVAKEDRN
Summary of the method: as §2

[1] = Pharmacokinetic properties in mice; format: in vivo; details: 5 mg/kg
Summary of the method: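 Male ICR mice were dosed at 5 mg/kg. The stock dosing sample was 10 mg test compound in 10 ml saline containing 1% DMSO, 40% 2-hydroxypropyl-β-cyclodextrin and 6% Solutol HS 15. It was vortexed and sonicated until fully dissolved.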

mice [2] = experiment: Object recognition test; format: in vivo; details: i.p. 30 min prior to the test; for memory in the object recognition test: Fig. 5A
Summary of the method: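 Male ICR mice (22–24 g) were housed at 22–23 °C on a 12-h light-dark cycle with free food and water. Test compound, rolipram or vehicle was given i.p. 30 min before testing. Mice were trained to tell a novel from a familiar object with a 24-hour delay. Exploration times (Tn, Tf) were recorded over 3 min. n = 8–9; one-way ANOVA with Dunnett's post hoc test.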

mice [3] = experiment: Open-field test; format: in vivo
Summary of the method: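 Naive male ICR mice received test compound, rolipram or vehicle by i.p. injection. Thirty minutes later each was placed in the centre of an open-field box with its floor divided into 4 identical squares and explored for 5 min. Line crossings (all four paws over the line) and rears were counted. Means ± S.E., n = 8–9; one-way ANOVA with Dunnett's test.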

PDE4D = details: read-out: IC50 against PDE4D; racemic Zl-n-91; cited from earlier work
LPS-induced TNFa release = details: read-out: IC50 of LPS-induced TNFa release, cited from earlier work
mice [4] = details: at the same dose required for producing a memory-enhancing effect; cited from earlier work
[5] = doses of 0.01–0.5 mg/kg, 30 min after injection

PDE8A1 (480–820), sequence (O60658 480-820): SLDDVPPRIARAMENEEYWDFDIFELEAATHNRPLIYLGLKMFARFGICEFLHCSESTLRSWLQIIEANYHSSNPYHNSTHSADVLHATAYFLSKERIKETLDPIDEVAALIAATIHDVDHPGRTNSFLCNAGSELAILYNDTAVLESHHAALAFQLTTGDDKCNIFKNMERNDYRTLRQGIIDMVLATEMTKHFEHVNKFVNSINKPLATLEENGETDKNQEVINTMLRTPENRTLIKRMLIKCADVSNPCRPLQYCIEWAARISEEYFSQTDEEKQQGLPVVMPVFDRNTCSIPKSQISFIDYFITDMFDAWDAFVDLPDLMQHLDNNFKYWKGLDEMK
PDE9A1 (181–506), sequence (O76083 241-566): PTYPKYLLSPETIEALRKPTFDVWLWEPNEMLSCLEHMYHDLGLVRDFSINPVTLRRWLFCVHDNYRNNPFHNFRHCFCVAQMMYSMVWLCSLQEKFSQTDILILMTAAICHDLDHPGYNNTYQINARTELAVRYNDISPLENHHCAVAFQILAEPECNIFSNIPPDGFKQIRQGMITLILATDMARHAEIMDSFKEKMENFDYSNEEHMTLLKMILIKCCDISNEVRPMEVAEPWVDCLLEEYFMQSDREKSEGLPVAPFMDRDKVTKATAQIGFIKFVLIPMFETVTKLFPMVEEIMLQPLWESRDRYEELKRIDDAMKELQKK
PDE7A1 (130–482), sequence (Q13946 130-482): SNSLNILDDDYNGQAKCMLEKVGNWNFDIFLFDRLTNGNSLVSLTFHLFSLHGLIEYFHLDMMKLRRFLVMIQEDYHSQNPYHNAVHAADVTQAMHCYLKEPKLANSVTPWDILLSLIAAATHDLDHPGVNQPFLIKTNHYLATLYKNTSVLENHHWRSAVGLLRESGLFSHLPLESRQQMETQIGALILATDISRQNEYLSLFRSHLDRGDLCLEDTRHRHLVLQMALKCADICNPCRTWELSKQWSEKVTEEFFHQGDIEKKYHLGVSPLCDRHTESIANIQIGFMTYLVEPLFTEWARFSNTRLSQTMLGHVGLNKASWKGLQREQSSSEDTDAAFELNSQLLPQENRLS
PDE4B2B, sequence (Q07343 324-700): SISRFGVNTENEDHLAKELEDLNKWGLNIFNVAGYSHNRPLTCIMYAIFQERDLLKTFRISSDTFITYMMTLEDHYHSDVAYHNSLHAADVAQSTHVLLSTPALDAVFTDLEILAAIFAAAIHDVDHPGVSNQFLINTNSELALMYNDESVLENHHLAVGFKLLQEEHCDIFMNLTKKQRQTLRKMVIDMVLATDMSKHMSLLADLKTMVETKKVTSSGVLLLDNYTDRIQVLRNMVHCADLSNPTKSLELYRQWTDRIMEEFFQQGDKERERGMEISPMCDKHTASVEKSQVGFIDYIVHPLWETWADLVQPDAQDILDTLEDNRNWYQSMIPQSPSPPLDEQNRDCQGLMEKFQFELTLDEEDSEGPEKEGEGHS
PDE10A2 (448–789), sequence (Q9Y233 714-1055): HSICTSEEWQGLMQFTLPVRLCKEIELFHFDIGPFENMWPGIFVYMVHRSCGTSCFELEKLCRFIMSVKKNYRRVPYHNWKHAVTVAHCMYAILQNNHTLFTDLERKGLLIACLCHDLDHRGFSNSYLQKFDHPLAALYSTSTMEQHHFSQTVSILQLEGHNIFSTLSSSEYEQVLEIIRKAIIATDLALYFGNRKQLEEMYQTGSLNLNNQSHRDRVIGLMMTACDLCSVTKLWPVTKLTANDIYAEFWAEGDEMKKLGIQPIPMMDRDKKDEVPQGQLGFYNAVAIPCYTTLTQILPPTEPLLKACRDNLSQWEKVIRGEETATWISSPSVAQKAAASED
PDE2A3 (580–941), sequence (O00408 580-941): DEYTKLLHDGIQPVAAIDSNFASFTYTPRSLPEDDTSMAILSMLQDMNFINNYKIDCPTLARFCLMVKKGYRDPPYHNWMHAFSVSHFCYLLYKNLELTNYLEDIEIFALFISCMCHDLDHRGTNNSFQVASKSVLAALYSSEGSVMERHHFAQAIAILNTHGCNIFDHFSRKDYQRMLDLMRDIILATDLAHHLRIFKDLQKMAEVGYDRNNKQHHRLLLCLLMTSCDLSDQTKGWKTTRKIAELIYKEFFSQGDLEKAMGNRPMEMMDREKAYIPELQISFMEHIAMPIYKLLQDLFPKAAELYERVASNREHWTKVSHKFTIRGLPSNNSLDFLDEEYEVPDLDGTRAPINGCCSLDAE
PDE3A1 (665–1141), sequence (Q14432 665-1141): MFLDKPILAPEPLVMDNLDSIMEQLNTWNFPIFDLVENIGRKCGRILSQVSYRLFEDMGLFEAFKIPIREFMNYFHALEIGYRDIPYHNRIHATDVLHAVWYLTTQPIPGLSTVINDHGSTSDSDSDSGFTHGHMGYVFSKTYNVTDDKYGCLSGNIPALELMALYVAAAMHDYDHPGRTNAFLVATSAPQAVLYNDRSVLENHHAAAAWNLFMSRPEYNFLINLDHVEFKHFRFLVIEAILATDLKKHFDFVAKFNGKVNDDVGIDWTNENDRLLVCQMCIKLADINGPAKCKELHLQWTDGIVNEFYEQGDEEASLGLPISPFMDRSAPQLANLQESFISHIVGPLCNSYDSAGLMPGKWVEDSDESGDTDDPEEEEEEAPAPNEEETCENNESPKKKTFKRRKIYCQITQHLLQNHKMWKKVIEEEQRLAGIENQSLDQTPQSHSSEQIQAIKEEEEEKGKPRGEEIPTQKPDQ

IC50 (PDE4B2B): 0.02 ± 0.004 µM
IC50 (PDE2A3 (580–941)): 83 ± 12 µM
IC50 (PDE3A1 (665–1141)): 46 ± 3 µM
IC50 (PDE5A1 (535–860)): 130 ± 23 µM
IC50 (PDE7A1 (130–482)): 17 ± 3 µM
IC50 (PDE8A1 (480–820)): 8.6 ± 0.7 µM
IC50 (PDE9A1 (181–506)): 84 ± 10 µM
IC50 (PDE10A2 (448–789)): 16 ± 1 µM
IC50 (PDE11A4 (563–934)): 23 ± 4 µM
SMILES: CC(C)CC(=O)c1ccc(OC(F)F)c(O[C@H]2CCOC2)c1 [(S)-Zl-n-91, 1-(4-(difluoromethoxy)-3-((tetrahydrofuran-3-yl)oxy)phenyl)-3-methylbutan-1-one]

CL(F) ([1]; PO, male mice): 342 mL/min/kg
F (bioavailability) ([1]; PO, male mice): 33.3%
AUC ([1]; male, ICR, mouse, plasma, iv): 728 ng·h/mL
AUC(0-t) ([1]; male, ICR, mouse, plasma, iv): 725 ng·h/mL
C0 ([1]; male, ICR, mouse, plasma, iv): 6030 ng/mL
MRT inf ([1]; male, ICR, mouse, plasma, iv): 20.4 min
Vd ([1]; male, ICR, mouse, plasma, iv): 2.31 L/kg
clearance ([1]; male, ICR, mouse, plasma, iv): 115 mL/min/kg
half-life ([1]; male, ICR, mouse, plasma, iv): 37.2 min
AUC ([1]; male, ICR, mouse, plasma, po): 244 ng·h/mL
AUC(0-t) ([1]; male, ICR, mouse, plasma, po): 241 ng·h/mL
Cmax ([1]; male, ICR, mouse, plasma, po): 96.5 ng/mL
Tmax ([1]; male, ICR, mouse, plasma, po): 120 min
Vd/F ([1]; male, ICR, mouse, plasma, po): 39.9 L/kg
half-life ([1]; male, ICR, mouse, plasma, po): 81 min
locomotor activity (mice [3]): not altered
line crossings (mice [3]; [5]): altered neither
rears (mice [3]; [5]): altered neither
SMILES: CC(C)CC(=O)c1ccc(OC(F)F)c(OC2CCOC2)c1 (centres unmarked) [Zl-n-91, 1-(4-(difluoromethoxy)-3-((tetrahydrofuran-3-yl)oxy)phenyl)-3-methylbutan-1-one]
memory in the object recognition test (mice [2]): enhanced memory
sedation (mice [3]; dose of 0.5 mg/kg): does not produce sedation
IC50 (PDE4D): 0.026 µM
IC50 (LPS-induced TNFa release; whole blood cell): 0.04 µM

SMILES: COc1ccc([C@]2(C#N)CC[C@@H](C(=O)O)CC2)cc1OC1CCCC1 [cilomilast, reference compound]
IC50 (LPS-induced TNFa release; whole blood): > 10 µM

SMILES: COc1ccc(C2CNC(=O)C2)cc1OC1CCCC1 (centres unmarked) [rolipram]
increase of discrimination ratio (Tn-Tf)/(Tn+Tf) (mice [2]; 0.3 mg/kg, versus vehicle): about 4 times
memory in the object recognition test (mice [2]): enhanced memory
locomotor activity (mice [4]): decreased locomotor activity
